High-throughput results: PubChem, Broad Institute
ERAP1 HTS inh – inhibitors of human ERAP1 aminopeptidase | 340,000 compounds, 0.15% hits | Q9NZ08 | inhibition, % at 10.7 µM | recombinant ERAP1, Leu-AMC fluorescence, 60 min;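 active means mean replicate inhibition of at least 30%, or all replicates individually reaching that 30% level; inactive means mean below 30% and not every replicate reaching it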
Wnt bcat act – Wnt/beta-catenin pathway activation; Wnt/beta-catenin reporter cell assay, activator, plate reader; 300,000 compounds, 1.2% hits; activation, % at 9.35 µM; AID 743398; in the data active means activation above about 30%, passing the limit was not always enough; inconclusive means no clear call, values can overlap the other calls
Cneo AK release – Cryptococcus neoformans lysis via adenylate kinase release | C. neoformans lysis, adenylate kinase release luminescence, 4 h; normalised: neutral wells 0, clomiphene wells 100 | lysis activity, % at 15 µM | 360,000 compounds, 0.2% hits | AID 651654;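 active means mean lysis activity across replicates of at least 80%, whatever share of replicates individually reach that level; inactive means mean lysis activity below 80%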
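Schedule: static 4 h at 37 °C with compound, 1 h detection; system: C. neoformans cells; benchmarks: Clomiphene as positive control; buffer or medium: fresh YPD medium; measure: luminescence rise reflecting yeast cell lysis; measured by: luminescent adenylate kinase detection reagent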
esBAF inh – blocks esBAF chromatin remodeling in mouse ES cells; reporter increase, % at 12.5 µM; Bmi1-luciferase knock-in reporter, 24 h; 100% = twice the neutral-well signal; 350,000 compounds, 2% hits; in the data active means activation above about 40%; inconclusive means no clear call, values can overlap the other calls;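 further: a rise in the Bmi1 reporter signal indicates esBAF inhibition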
HIV Env fusion – inhibitors of HIV Env-mediated cell fusion; HeLa-JRFL Env/CEM21 cell fusion, luciferase; inhibition, % at 12.3 µM; 360,000 compounds, 1.1% hits; AID 651610;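 active means mean replicate inhibition score of at least 50 and every replicate individually at or above 50; inconclusive means only one of the two criteria met; inactive means mean below 50 and not all replicates reaching 50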
MITF act – MITF TRPM1 promoter activation in melanoma cells | AID 588334 | activation, % at 12.5 µM | SK-MEL-5 TRPM1-promoter luciferase, 24 h; % of positive control, neutral wells = 0 | 300,000 compounds, 0.75% hits;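 active means mean activation of at least 80% with every replicate also reaching 80%; inconclusive means mean reaches 80% but some replicate falls short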
Hits are given with their value; 0 = inactive; ? = inconclusive; - = no result given; [ ] = dose if it differs, or a comment. This is a sample that favours compounds with a hit; in the whole collection about 3.5% have one here.

SMILES	ERAP1 HTS inh	Wnt bcat act	Cneo AK release	esBAF inh	HIV Env fusion	MITF act
C[C@H](CO)N1C[C@H](C)[C@@H](CN(C)C(=O)CC2CC2)Oc2cc(-c3cccnc3)ccc2S1(=O)=O	0	-	0	0	0	-
Cc1cc(-c2nc(-c3ccc(C(C)(C)C)cc3)no2)no1	-	0	0	62	0	100
C[C@@H]1CN([C@@H](C)CO)C(=O)Cc2cc(NS(=O)(=O)c3cn(C)cn3)ccc2O[C@H]1CN(C)C(=O)Nc1ccc2c(c1)OCO2	0	-	0	0	0	-
Cc1cc(C)nc(Nc2n[nH]c(-c3ccccc3C)n2)n1	0	0	-	-	0	0
Cc1cc(C)c2c(N)c(C(=O)NCC3CCCCC3)sc2n1	-	0	0	0	-	88.5
Cc1onc(-c2ccccc2Cl)c1C(=O)N1CCN(c2nc3ccccc3s2)CC1	-	44	0	0	0	0
CO[C@@H]1CN(C)C(=O)c2cc(NC(=O)Nc3ccccc3)ccc2OC[C@@H](C)N(C(=O)CC2CC2)C[C@@H]1C	-	-	0	0	0	-
CCN(CC)S(=O)(=O)c1cc([N+](=O)[O-])ccc1NNC(=O)Nc1ccc(F)cc1	-	-	0	0	57.4	-
CCOc1ccc2nc(SCC(=O)c3ccccc3)sc2c1	0	0	0	47.1	-	0
COC(=O)c1ccc(Oc2nc(Nc3ccc(C)c(C)c3)nc(N(C)C)n2)cc1	-	-	0	0	65	0
C[C@H](CO)N1C[C@H](C)[C@H](CN(C)C(=O)Nc2ccc(F)cc2)Oc2ccc(NS(=O)(=O)c3ccccc3)cc2CC1=O	0	-	0	0	-	-
C[C@@H]1CN([C@H](C)CO)C(=O)c2cc(NC(=O)C3CC3)ccc2O[C@@H]1CN(C)Cc1ccc2c(c1)OCO2	-	-	0	0	0	-
CC(=O)Nc1nc2ccccc2[nH]1	0	0	0	-	0	0
CCOC(=O)c1csc(NC(=O)c2cc3ccccc3o2)n1	0	0	0	64.2	0	0
CO[C@@H]1CN(C)C(=O)c2ccc(NC(=O)C3CCCC3)cc2OC[C@H](C)N(C(=O)CC2CC2)C[C@@H]1C	0	-	0	0	0	-
Cc1cccc(OCC(=O)O/N=C(\N)c2ccccn2)c1	0	0	-	0	-	99
CCOc1ccc(N/C=C/C(=O)c2ccc(C)cc2)c([N+](=O)[O-])c1	-	-	-	-	-	88
COc1cc(/C=N/Nc2nc3ccccc3[nH]2)ccc1O	0	0	0	47	-	0
CCOC(=O)C(C(=O)OCC)C1N=C(N)N=C2Oc3ccccc3N21 (centres undefined)	-	-	0	89	-	0
CC(C)C[C@H](N)c1cn([C@@H](Cc2cc3ccccc3[nH]2)C(=O)N2CCNCC2)nn1	-	0	0	0	0	0
CCCCC(=O)Nc1sc2c(c1C#N)CC(C)(C)OC2	-	0	0	0	0	91
O=C(c1ccc(COc2ccccc2[N+](=O)[O-])o1)N1CCCCCC1	-	0	0	54.8	-	0
CC(C)NC(=O)N(C)C[C@H]1Oc2ccc(NC(=O)Cc3ccccc3)cc2C(=O)N([C@@H](C)CO)C[C@H]1C	0	-	0	0	-	-
CC[C@@]1(C(=O)OC)N[C@H](CN(C)C(=O)Nc2ccc(F)cc2)[C@@H]2C(=O)N(Cc3ccccc3)C(=O)[C@@H]21	0	0	0	0	94	0
CO[C@H]1CN(C)C(=O)c2ccc(NS(=O)(=O)CC(F)(F)F)cc2OC[C@H](C)N(C)C[C@H]1C	0	-	0	0	0	-
SMILES	ERAP1 HTS inh	Wnt bcat act	Cneo AK release	esBAF inh	HIV Env fusion	MITF act
C[C@H]1CN([C@@H](C)CO)S(=O)(=O)c2ccc(/C=C/c3ccccc3)cc2O[C@H]1CN(C)C(=O)c1ccncc1	0	-	0	0	0	-
CCOc1cc(/C=N/NC(=O)c2ccc(CN3CCOCC3)cc2)ccc1OCc1ccccc1	-	-	0	-	55.9	0
CCOc1ccc(S(=O)(=O)N2CCN(C(=O)CN3C(=O)NC(C)(C)C3=O)CC2)cc1	0	47	0	0	-	0
Cc1ccc(S(=O)(=O)Nc2ccc3c(c2)C(=O)N([C@H](C)CO)C[C@@H](C)[C@H](CN(C)Cc2ccc(C(F)(F)F)cc2)OCCCC[C@@H](C)O3)cc1	0	-	117.8	0	65.1[16.7 µM]	-
c1ccc(COc2cccc(-c3cc4nc(NCCOc5ccccc5)ccn4n3)c2)cc1	0	0	0	0	0	-
O=C(Nc1cccc(Cl)c1)N1CCc2ccccc2C1	0	0	0	50.1	0	-
CC=Cc1ccc2n(c1=O)C[C@@H]1[C@@H](CO)[C@H](C(=O)NCC3CC3)[C@H]2N1CCC(F)(F)F (mixture of isomers)	0	-	0	0	-	-
CC(C)NC(=O)Nc1ccc2c(c1)CC(=O)N([C@H](C)CO)C[C@H](C)[C@@H](CN(C)C(=O)Nc1ccc(C(F)(F)F)cc1)O2	0	-	0	0	-	-
Cc1ccc(S(=O)(=O)Nc2ccc3c(c2)C(=O)N([C@H](C)CO)C[C@H](C)[C@H](CN(C)CC2CCCCC2)OCCCC[C@H](C)O3)cc1	0	-	0	0	0	-
CC(C)CC(COCc1ccc(Cl)cc1)N1CCN(C(=O)c2cccc(C(F)(F)F)c2)CCC1=O (centres undefined)	0	0	0	0	0	0
CN1c2ccsc2/C(=N/Nc2ccc(F)cc2)CS1(=O)=O	0	0	0	64	0	0
O=C(Nc1ccc(S(=O)(=O)N2CCOCC2)cc1)c1ccc2c(c1)OCO2	0	0	-	0	0	0
O=C(CSc1nnc(CNc2ccc(F)cc2)o1)N1c2ccccc2Sc2ccccc21	-	-	0	0	63.7	0
O=C(Nc1nc2cc3c(cc2s1)OCCO3)c1ccco1	0	0	0	0	58.2	0
CC(C)NC(=O)Nc1ccc2c(c1)C(=O)N([C@@H](C)CO)C[C@H](C)[C@@H](CN(C)C(=O)CCC(F)(F)F)OCCCC[C@H](C)O2	0	-	96	-	0	-
O=C(Nc1ccccc1F)N1CCc2ccccc2C1	0	0	0	65.0	0	0
CC(C)C(NC(=O)OCc1ccccc1)C(=O)OCC(=O)N1CCCCC1 (centres undefined)	-	-	0	72	-	-
O=C(/C=C/c1cn(CC(O)CN2CCCCC2)c2ccccc12)c1ccccc1 (centres undefined)	-	0	-	-	0	-
C[C@@H]1CCCCO[C@@H](CN(C)C(=O)Nc2ccccc2)[C@H](C)CN([C@H](C)CO)C(=O)c2cc(NC(=O)CCC(F)(F)F)ccc2O1	0	-	0	0	66[16.7 µM]	-
Clc1ccc(OCc2nnc(SCc3nc4ccccc4[nH]3)n2Cc2ccco2)cc1	-	-	0	0	56.2	-
Nc1nc(Nc2ccccc2)sc1C(=O)c1ccccc1	0	50.5	0	-	0	-
O=C(C[C@@H]1CC[C@H]2[C@@H](COC[C@@H](O)CN2C(=O)C2CC2)O1)NCc1ccccc1Cl	0	-	0	0	0	-
CC(=O)Nc1cccc(NC(=O)c2ccc(COc3ccccc3)cc2)c1	0	0	0	98	0	154
COC(=O)c1ccc(NC(=O)CCOc2ccccc2)cc1	0	0	-	-	0	0
O=C1NCCC/C1=N/Nc1ccc(F)cc1	0	0	-	-	0	-
CCSc1nnc(NC(=O)c2cccnc2)s1	-	-	-	-	0	0
C[C@H](CO)N1C[C@H](C)[C@H](CN(C)S(=O)(=O)c2cn(C)cn2)Oc2c(NC(=O)c3cnccn3)cccc2C1=O	0	-	0	0	0	-
CCCCN(C(=O)c1ccc([N+](=O)[O-])o1)c1c(N)n(CC(C)C)c(=O)[nH]c1=O	87	0	0	0	0	0
